From ChEMBL document CHEMBL4177603 (Bioorg Med Chem Lett, 2017)

Tests used:
[1] = Biliary clearance in rat at 0.3 mg/kg, iv via infusion for 1 hr; assay type: ADME, organism-based, Bile; conditions: in vivo
monoamine oxidase = monoamine oxidase (Homo sapiens, UniProt P21397+P27338); experiment: Inhibition of monoamine oxidase (unknown origin) at 10 uM relative to control; assay type: protein assay
[2] = molecular target: 5-hydroxytryptamine receptor 2A (Homo sapiens) (UniProt P28223); experiment: Agonist activity at human 5-HT2A receptor expressed in HEK293 cells assessed as increase in IP1 accumulation at 10 uM measured after 30 mins by HTRF method relative to control; assay type: functional, cell-based
Cytochrome P450 2D6 = Cytochrome P450 2D6 (Homo sapiens, UniProt P10635); experiment: Inhibition of CYP2D6 (unknown origin); assay type: ADME
[3] = Protein binding in non-human primate plasma assessed as fraction unbound at 2 uM; assay type: ADME, cell-free, Macaca mulatta; conditions: rhesus monkey
[4] = Drug recovery in bile duct-cannulated rat bile at 0.3 mg/kg, iv via infusion for 1 hr; assay type: ADME, organism-based; conditions: read-out: Drug recovery
[5] = Protein binding in dog plasma assessed as fraction unbound; assay type: ADME, cell-free, Canis lupus familiaris
[6] = molecular target: Prostaglandin G/H synthase 2 (Homo sapiens) (UniProt P35354); experiment: Inhibition of recombinant human COX2 at 10 uM using arachidonic acid as substrate measured after 5 mins by fluorescence assay
[7] = Protein binding in human plasma assessed as fraction unbound; assay type: ADME, cell-free
[8] = molecular target: T1, Alpha-1A adrenergic receptor (Homo sapiens) (UniProt P35348); experiment: Displacement of [3H]prazosin from recombinant human alpha1a receptor at 10 uM after 60 mins by scintillation counting method
T1 sequence (whole entry): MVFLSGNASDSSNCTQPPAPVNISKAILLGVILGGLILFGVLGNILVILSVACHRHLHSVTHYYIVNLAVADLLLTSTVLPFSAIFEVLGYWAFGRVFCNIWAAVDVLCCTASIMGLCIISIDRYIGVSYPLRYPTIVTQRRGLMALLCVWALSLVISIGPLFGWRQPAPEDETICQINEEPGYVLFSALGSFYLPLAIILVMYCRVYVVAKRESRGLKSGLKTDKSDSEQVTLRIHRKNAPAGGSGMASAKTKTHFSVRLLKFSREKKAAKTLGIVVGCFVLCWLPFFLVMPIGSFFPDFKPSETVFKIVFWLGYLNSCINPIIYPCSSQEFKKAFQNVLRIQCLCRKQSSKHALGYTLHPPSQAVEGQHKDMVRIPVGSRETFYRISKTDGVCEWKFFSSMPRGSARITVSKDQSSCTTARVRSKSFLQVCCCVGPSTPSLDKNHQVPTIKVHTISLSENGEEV

[9] = molecular target: D(1A) dopamine receptor (Homo sapiens) (UniProt P21728); experiment: Antagonist activity at recombinant human D1 receptor expressed in CHOK1 cells assessed as inhibition of dopamine-induced cAMP accumulation at 10 uM after 30 mins by HTRF assay relative to control; assay type: functional, cell-based
[10] = Protein binding in rat plasma assessed as fraction unbound; assay type: ADME, cell-free
[11] = Volume of distribution at steady state in rat at 0.3 mg/kg, iv via infusion for 1 hr; assay type: ADME, organism-based; conditions: in vivo, read-out: Vdss
[12] = molecular target: Sodium-dependent serotonin transporter (Homo sapiens) (UniProt P31645); experiment: Displacement of [3H]imipramine from recombinant human […] at 10 uM after 60 mins by scintillation counting method
[13] = molecular target: Histamine H2 receptor (Homo sapiens) (UniProt P25021); experiment: Agonist activity at recombinant human H2 receptor expressed in CHOK1 cells assessed as increase in cAMP accumulation at 10 uM measured after 30 mins by HTRF assay relative to control; assay type: functional, cell-based
[14] = molecular target: Delta-type opioid receptor (Homo sapiens) (UniProt P41143); experiment: Agonist activity at human DOR expressed in Chem1 cells assessed as increase in calcium flux at 10 uM by fluorimetric method relative to control; assay type: functional, cell-based
[15] = Intrinsic clearance in human liver microsomes; assay type: ADME, microsome; conditions: read-out: CLH
[16] = Clearance in rat blood at 0.3 mg/kg, iv via infusion for 1 hr; assay type: ADME, organism-based; conditions: whole blood
In short: (§1)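 Blood clearance was calculated from the measured plasma clearance and the measured blood:plasma ratio.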

[17] = molecular target: Histamine H1 receptor (Homo sapiens) (UniProt P35367); experiment: Displacement of [3H]pyrilamine from recombinant human H1 receptor at 10 uM after 60 mins by scintillation counting method
[18] = molecular target: Beta-2 adrenergic receptor (Homo sapiens) (UniProt P07550); experiment: Antagonist activity at recombinant human beta2 receptor expressed in CHOK1 cells assessed as inhibition of isoproterenol-induced cAMP accumulation at 10 uM after 30 mins by HTRF assay relative to control; assay type: functional, cell-based
[19] = molecular target: Acetylcholinesterase (Homo sapiens) (UniProt P22303); experiment: Inhibition of recombinant human AChE at 10 uM using acetylthiocholine as substrate measured after 30 mins by spectrophotometric method relative to control
[20] = molecular target: Glucocorticoid receptor (Homo sapiens) (UniProt P04150); experiment: Displacement of [3H]dexamethasone from human glucocorticoid receptor at 10 uM after 360 mins by scintillation counting method
[21] = molecular target: Histamine H1 receptor (Homo sapiens) (UniProt P35367); experiment: Agonist activity at human H1 receptor expressed in HEK293 cells assessed as increase in calcium flux at 10 uM by fluorimetric method relative to control; assay type: functional, cell-based
[22] = Inhibition of dog Nav1.7 expressed in HEK cells by automated patchXpress electrophysiology method; assay type: cell-based; conditions: HEK293
[23] = Cytotoxicity against human THLE cells; assay type: cell-based
[24] = Protein binding in mouse plasma assessed as fraction unbound; assay type: ADME, cell-free
[25] = molecular target: T2, Sodium channel protein type 5 subunit alpha (Homo sapiens, UniProt Q14524); experiment: Inhibition of human Nav1.5 by Q-patch clamp electrophysiology method
[26] = molecular target: High affinity choline transporter 1 (Homo sapiens) (UniProt Q9GZV3); experiment: Displacement of [3H]hemicholinium-3 from recombinant human choline transporter at 10 uM after 60 mins by scintillation counting method
[27] = molecular target: Sodium channel protein type 8 subunit alpha (Rattus norvegicus, UniProt O88420); experiment: Inhibition of rat Nav1.6 expressed in HEK cells by patch clamp electrophysiology method; assay type: cell-based
[28] = Clearance in iv dosed mouse blood; assay type: ADME, organism-based; conditions: whole blood; in short: as §1
[29] = molecular target: Sodium channel protein type 4 subunit alpha (Homo sapiens, UniProt P35499); experiment: Inhibition of human Nav1.4 expressed in HEK cells by patch clamp electrophysiology method; assay type: cell-based
[30] = Clearance in dog blood at 0.3 mg/kg, iv via infusion for 0.5 hrs; assay type: ADME, organism-based, Canis lupus familiaris; conditions: whole blood; in short: as §1
[31] = molecular target: High affinity choline transporter 1 (Homo sapiens, UniProt Q9GZV3); experiment: Displacement of [3H]hemicholinium-3 from recombinant human choline transporter after 60 mins by scintillation counting method
[32] = Clearance in iv dosed mouse plasma; assay type: ADME, organism-based
[33] = molecular target: Sodium channel protein type 9 subunit alpha (Rattus norvegicus, UniProt O08562); experiment: Inhibition of rat Nav1.7 expressed in HEK cells by patch clamp electrophysiology method; assay type: cell-based
[34] = molecular target: T2, Sodium channel protein type 5 subunit alpha; experiment: Inhibition of human Nav1.5 expressed in HEK cells by automated patchXpress electrophysiology method; assay type: ADME, cell-based
[35] = Protein binding in dog plasma assessed as fraction unbound at 2 uM; assay type: ADME, cell-free, Canis lupus familiaris
[36] = Volume of distribution at steady state in iv dosed mouse; assay type: ADME, organism-based; conditions: in vivo, read-out: Vdss
[37] = Half-life in iv dosed mouse; assay type: ADME, organism-based; conditions: in vivo

Chain of High affinity choline transporter 1 (Q9GZV3 whole entry): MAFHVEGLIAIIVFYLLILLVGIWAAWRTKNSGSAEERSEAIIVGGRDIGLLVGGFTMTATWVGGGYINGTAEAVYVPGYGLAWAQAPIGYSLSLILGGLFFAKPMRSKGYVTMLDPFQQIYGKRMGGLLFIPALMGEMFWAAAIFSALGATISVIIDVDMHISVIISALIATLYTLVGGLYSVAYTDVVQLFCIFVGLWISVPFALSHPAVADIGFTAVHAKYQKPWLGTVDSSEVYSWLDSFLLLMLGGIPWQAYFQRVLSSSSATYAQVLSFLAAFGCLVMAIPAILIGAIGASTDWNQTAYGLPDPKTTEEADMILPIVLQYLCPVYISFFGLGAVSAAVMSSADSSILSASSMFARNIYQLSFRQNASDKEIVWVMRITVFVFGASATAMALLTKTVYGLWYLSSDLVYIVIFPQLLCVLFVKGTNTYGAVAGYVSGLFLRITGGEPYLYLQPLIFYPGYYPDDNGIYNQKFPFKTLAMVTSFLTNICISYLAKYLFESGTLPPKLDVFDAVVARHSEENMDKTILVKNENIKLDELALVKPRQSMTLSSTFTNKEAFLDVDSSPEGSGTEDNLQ
Chain of Histamine H1 receptor (Homo sapiens) (P35367 whole entry): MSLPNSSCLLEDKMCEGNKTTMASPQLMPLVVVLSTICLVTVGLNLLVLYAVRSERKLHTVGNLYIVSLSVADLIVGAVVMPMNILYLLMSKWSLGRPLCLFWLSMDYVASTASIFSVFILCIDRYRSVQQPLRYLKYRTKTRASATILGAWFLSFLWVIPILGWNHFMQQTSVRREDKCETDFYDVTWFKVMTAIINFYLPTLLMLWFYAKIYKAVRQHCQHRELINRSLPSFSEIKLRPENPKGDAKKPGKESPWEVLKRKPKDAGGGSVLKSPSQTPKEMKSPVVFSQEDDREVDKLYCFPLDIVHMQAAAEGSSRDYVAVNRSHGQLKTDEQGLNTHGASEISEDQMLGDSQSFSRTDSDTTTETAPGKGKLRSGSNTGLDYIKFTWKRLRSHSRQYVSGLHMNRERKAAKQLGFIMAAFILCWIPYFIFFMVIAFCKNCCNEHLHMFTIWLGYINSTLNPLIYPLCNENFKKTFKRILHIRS
T2 sequence (Q14524 whole entry): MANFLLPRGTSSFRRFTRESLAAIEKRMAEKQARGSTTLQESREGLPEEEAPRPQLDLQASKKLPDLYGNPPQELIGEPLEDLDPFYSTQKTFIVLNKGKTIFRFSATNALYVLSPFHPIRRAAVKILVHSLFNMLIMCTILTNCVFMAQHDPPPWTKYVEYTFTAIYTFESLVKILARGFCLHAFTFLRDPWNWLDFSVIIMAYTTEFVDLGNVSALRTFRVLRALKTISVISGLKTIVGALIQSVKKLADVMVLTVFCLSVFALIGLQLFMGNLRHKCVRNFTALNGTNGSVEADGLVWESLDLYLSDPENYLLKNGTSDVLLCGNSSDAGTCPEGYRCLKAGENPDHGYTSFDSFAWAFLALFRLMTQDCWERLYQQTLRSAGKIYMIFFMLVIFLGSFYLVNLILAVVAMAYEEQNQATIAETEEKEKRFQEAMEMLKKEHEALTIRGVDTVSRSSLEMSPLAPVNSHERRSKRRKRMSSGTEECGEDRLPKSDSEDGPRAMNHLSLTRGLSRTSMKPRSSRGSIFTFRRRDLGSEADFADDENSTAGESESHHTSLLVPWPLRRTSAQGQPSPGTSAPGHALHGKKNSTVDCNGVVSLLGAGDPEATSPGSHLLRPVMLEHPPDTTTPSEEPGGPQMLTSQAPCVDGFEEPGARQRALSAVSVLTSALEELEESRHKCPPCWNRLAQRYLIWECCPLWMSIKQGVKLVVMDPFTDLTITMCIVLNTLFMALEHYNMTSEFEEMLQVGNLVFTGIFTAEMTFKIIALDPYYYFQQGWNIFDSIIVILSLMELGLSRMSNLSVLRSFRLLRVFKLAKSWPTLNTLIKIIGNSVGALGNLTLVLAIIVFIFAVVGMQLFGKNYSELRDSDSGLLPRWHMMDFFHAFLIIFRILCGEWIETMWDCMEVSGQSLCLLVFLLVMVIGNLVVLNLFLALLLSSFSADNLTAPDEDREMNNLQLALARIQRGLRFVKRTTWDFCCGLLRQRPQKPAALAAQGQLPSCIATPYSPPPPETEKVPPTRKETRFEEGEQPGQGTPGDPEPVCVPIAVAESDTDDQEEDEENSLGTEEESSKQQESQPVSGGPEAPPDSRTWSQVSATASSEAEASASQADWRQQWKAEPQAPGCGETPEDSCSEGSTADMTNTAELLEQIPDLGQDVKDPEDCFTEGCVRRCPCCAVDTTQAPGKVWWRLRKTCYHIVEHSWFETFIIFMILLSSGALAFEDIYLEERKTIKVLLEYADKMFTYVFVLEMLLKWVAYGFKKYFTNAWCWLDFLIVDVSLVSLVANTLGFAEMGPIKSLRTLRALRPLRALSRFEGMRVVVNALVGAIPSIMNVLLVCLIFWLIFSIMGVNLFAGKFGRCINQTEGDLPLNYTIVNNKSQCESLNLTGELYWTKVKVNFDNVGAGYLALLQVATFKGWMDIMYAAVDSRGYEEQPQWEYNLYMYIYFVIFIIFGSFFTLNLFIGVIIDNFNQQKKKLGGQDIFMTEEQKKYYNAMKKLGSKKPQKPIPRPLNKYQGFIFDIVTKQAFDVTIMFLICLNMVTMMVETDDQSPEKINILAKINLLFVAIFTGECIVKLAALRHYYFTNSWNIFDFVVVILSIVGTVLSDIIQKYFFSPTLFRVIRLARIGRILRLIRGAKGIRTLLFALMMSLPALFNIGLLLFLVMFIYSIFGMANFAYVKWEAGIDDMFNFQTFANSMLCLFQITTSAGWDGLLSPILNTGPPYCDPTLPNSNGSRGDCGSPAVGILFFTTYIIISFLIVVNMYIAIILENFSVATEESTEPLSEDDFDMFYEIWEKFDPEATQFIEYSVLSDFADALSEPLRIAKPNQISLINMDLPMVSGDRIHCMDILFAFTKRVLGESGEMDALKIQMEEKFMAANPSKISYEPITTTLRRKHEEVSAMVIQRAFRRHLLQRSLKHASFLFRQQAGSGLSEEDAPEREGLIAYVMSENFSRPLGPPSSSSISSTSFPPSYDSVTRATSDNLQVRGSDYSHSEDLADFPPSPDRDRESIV
Chain of Sodium channel protein type 8 subunit alpha (O88420 whole entry): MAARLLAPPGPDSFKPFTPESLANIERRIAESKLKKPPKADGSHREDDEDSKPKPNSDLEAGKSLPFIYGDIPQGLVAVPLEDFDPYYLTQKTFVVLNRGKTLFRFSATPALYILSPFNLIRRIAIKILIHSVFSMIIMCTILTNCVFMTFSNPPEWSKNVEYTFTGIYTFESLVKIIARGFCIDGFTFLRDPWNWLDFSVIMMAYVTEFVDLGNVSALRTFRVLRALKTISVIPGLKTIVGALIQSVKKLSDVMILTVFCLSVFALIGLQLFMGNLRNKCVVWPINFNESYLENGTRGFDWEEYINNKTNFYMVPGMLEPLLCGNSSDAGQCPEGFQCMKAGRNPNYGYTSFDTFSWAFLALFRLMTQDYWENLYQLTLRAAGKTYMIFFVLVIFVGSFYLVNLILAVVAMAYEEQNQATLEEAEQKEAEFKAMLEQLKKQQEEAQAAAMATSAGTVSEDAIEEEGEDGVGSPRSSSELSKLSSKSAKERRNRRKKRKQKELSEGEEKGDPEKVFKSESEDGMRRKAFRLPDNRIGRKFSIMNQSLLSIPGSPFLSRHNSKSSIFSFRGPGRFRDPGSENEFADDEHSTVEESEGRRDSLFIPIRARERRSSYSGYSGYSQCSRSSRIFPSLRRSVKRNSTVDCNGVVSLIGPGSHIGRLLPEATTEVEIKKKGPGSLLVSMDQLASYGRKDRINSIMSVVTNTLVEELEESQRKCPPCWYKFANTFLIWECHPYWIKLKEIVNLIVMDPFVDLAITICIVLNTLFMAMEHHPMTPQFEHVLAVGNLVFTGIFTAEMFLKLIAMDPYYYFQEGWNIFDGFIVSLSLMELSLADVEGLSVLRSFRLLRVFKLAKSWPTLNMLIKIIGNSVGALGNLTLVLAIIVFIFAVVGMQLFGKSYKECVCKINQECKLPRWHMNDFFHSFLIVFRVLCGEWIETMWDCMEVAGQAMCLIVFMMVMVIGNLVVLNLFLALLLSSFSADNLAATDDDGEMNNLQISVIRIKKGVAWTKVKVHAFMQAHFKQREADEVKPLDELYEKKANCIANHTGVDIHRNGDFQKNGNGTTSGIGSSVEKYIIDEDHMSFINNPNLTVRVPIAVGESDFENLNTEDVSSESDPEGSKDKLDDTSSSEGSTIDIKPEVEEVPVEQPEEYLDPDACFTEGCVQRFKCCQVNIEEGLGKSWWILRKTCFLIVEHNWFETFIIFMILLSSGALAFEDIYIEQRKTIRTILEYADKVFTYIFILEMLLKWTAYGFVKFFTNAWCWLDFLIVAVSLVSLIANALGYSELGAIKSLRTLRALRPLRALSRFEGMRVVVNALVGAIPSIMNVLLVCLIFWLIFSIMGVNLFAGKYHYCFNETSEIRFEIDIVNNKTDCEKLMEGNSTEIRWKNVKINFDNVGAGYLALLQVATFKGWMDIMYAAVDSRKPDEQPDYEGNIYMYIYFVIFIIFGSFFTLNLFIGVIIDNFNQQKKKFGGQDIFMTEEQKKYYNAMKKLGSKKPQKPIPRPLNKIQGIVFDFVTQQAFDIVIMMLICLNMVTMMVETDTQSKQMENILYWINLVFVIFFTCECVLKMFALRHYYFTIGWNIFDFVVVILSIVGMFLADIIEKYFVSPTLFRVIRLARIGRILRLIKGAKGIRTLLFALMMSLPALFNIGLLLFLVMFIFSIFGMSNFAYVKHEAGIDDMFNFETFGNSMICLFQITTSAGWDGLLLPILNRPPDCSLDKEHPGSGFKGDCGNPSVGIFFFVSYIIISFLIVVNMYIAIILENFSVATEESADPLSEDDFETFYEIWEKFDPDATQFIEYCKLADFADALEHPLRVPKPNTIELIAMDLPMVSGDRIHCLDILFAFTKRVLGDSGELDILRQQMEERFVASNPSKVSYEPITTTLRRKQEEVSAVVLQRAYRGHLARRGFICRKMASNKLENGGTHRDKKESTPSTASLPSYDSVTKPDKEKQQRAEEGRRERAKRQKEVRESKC
Chain of High affinity choline transporter 1 (Homo sapiens) (Q9GZV3 whole entry): as the sequence (Q9GZV3 whole entry) above

Q: Which results are given for N#Cc1cc(S(=O)(=O)Nc2ncns2)ccc1Oc1ccc(-c2cccc(C(F)(F)F)c2)cc1-c1ccnc(CNCCC2CCNCC2)c1?
A: CL [1]: 44 mL/min/kg; inhibition at 10 µM (monoamine oxidase): 16%; Activity [2]: -1%; IC50 (Cytochrome P450 2D6): 8830 nM; fraction unbound at 2 µM [3]: 0.001; dose excreted at 1 h [4]: 74%; fraction unbound [5]: 0.00374; inhibition [6]: 85%; fraction unbound [7]: 0.00497; inhibition [8]: -4%; inhibition [9]: 30%; fraction unbound [10]: 0.00275; Vd [11]: 0.59 L/kg; inhibition [12]: 40%; Activity [13]: -4%; Activity [14]: -49%; microsomal CLint [15]: < 8 µL/min/mg; clearance [16]: 178 mL/min/kg; inhibition [17]: 29%; inhibition [18]: 11%; inhibition [19]: 15%; inhibition [20]: 36.1%; Activity [21]: 4%; IC50 [22]: < 0.03 nM; IC50 [23]: 108000 nM; fraction unbound [24]: 0.00281; IC50 [25]: 12800 nM; inhibition [26]: 99%; IC50 [27]: 5.01 nM; clearance [28]: 67.2 mL/min/kg; IC50 [29]: 1450 nM; clearance [30]: 39.8 mL/min/kg; IC50 [31]: 120 nM; Ki [31]: 68 nM; clearance [32]: 36.5 mL/min/kg; IC50 [33]: 75 nM; IC50 [34]: 2000 to 2590 nM; fraction unbound at 2 µM [35]: 0.003; Vd [36]: 0.54 L/kg; half-life [37]: 39.6 min
